“And” between values parts separate entries of the source, which are not always exact repeats. Identical values can stand only once.
How the values were obtained:
[1] = system: MIA PaCa-2 pancreatic cancer cells; experiment: MTT cytotoxicity assay in MIA PaCa-2 cells; type: cell-based; settings: read-out: IC50 MIA PaCa-2, 72 h, mean ± sd, three independent experiments
In short: (§1)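 Cells kept in RPMI 1640 with 10% FBS, under 35 passages, mycoplasma-free. Seeded in 96-well plates and attached overnight. Exposed to test compound or DMSO for 72 h, then 0.3 mg/mL MTT for 3 h at 37 °C. Medium removed, formazan dissolved in DMSO with 15 min shaking, absorbance read at 570 nm. IC50 obtained by curve fitting; mean ± SD from at least three independent experiments.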

[2] = system: PANC-1 pancreatic cancer cells; experiment: MTT cytotoxicity assay in PANC-1 cells; type: cell-based; settings: read-out: IC50 PANC-1, 72 h, mean ± sd, three independent experiments
In short: as §1

[3] = system: BxPC-3 pancreatic cancer cells; experiment: MTT cytotoxicity assay in BxPC-3 cells; type: cell-based; settings: read-out: IC50 BxPC-3, 72 h, mean ± sd, three independent experiments
In short: as §1

LRPPRC and PNPT1 = experiment: Immunoblot of LRPPRC and PNPT1 expression; type: cell-based; settings: MIA PaCa-2 cells, 3 × IC50, 4 h
In short: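 Cells seeded at 3.5 × 10^5 per 6-well were treated for 1 h or 4 h (H2O2 comparator 150 μM). Lysis was in RIPA with protease/phosphatase inhibitors, then sonication and BCA. 25 μg protein was run on 10% SDS-PAGE and transferred to PVDF. Blocking: 5% milk. Primary antibodies 1:500–1:1000 overnight at 4 °C, Dylight 800 secondary 1:6000 for 1 h. Infrared imaging; band densities normalized to loading controls.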

PK study in CD-1 mice = type: in vivo; settings: for Concentration at 7 h in mouse plasma, IP: IP 10 mg/kg, 10 mg/kg; for Concentration at 7 h in mouse plasma, IP / Concentration at 7 h in mouse plasma, PO: n=2, individual values; for Survival of mice after IV injection: IV 10 mg/kg; for Concentration at 7 h in mouse plasma, PO: PO 20 mg/kg, 20 mg/kg
In short: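 CD-1 mice dosed IP (10 mg/kg), PO (20 mg/kg) or IV (10 mg/kg). Blood drawn at 0.5, 2, 4 and 7 h using heparinized calibrated pipettes and centrifuged at 15,000 rpm for 10 min. Plasma collected, frozen at −80 °C, and assayed by LC-MS/MS.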

GPX4 = biological target: T1, GPX4 (Homo sapiens, UniProt P36969); experiment: Cellular thermal shift assay; type: cell-based; settings: pancreatic cancer cells, 100 μM, 1 h
T1 sequence (P36969 1-197): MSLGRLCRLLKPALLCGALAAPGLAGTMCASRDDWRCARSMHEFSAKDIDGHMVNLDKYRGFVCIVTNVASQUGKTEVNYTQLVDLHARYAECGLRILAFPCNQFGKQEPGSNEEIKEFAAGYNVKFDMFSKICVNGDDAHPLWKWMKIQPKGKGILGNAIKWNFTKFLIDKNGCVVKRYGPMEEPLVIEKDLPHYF
In short: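 MIA PaCa-2 or PANC-1 cells seeded at 3 × 10^6 per 10 cm dish, attached overnight, then exposed to 100 μM test compound or DMSO for 1 h. After heating, supernatants were resolved on 10% SDS gels and immunoblotted for GPX4. Bands were quantified to derive a GPX4 melting temperature.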

[4] = system: mouse colon cancer cell line CT-26; experiment: CT-26 subcutaneous tumor study in Balb/c mice; type: in vivo; settings: n=5, preliminary study
MIA PaCa-2 cells [5] = experiment: Cellular ROS measurement; type: cell-based; settings: for Cellular ROS: MIA PaCa-2 cells, 0-4 h, 30 min
In short: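 MIA PaCa-2 cells (RPMI 1640, 10% FBS, 37 °C, 5% CO2) seeded at 1.8 × 10^4 cells/well and attached overnight. Cells loaded with 10 μM CM-H2DCFDA in HBSS for 40 min at 37 °C, then washed twice with DPBS. Test compound added in HBSS at set concentrations. Fluorescence read at Ex 483/Em 530 nm over time. TBHP served as positive control.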

GSH/GSSG ratio = experiment: GSH/GSSG-Glo assay; type: cell-based; settings: MIA PaCa-2 cells, 2 h and 4 h treatment
In short: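 Luminescent GSH/GSSG-Glo kit. 15,000–20,000 cells/well attached overnight, then were treated. Medium was removed and cells were lysed in Total or Oxidized Glutathione Reagent (5 min shaking). Luciferin Generation Reagent was added for 30 min at room temperature, then Detection Reagent; luminescence was read after 15 min equilibration. Ratio from net RLU = (total glutathione − GSSG)/(GSSG/2).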

MIA PaCa-2 cells [6] = experiment: Lipid ROS measurement; type: cell-based; settings: 24 h treatment, BODIPY C11
In short: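 After compound exposure, MIA PaCa-2 cells received 10 μM C11-BODIPY for 30 min at 37 °C. They were washed twice with DPBS and read in HBSS on a plate reader at Ex/Em 581/591 nm (reduced dye) and 488/510 nm (oxidized dye). The Texas Red/FITC emission ratio was calculated; significance by unpaired Student's t-test.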

STAT3 = experiment: Immunoblot of STAT3 phosphorylation and pH2AX; type: cell-based; settings: MIA PaCa-2 and PANC-1 cells, 4 h
In short: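 Cells seeded at 3.5 × 10^5/well (6-well) and treated 4 h at indicated concentrations. Lysed in RIPA with protease and phosphatase inhibitors, sonicated and centrifuged. 25 μg protein run on 10% SDS-PAGE and transferred to PVDF. Blocked in 5% milk; primary antibodies (STAT3, pSTAT3, pH2AX, GAPDH; 1:500–1:1000) overnight at 4 °C; infrared secondary 1:6000, 1 h RT. Signals normalised to loading control.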

pancreatic cancer cells = experiment: Colony formation assay, drug combinations; type: cell-based
In short: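 Cells seeded in 96-well plates: 300/well for MIA PaCa-2, 600/well for PANC-1 and BxPC-3; attached overnight. Partner drug added 1 h before test compound, with continuous exposure. Incubation ran 7–9 days, until control wells were 80–90% confluent. Stained with 0.05% crystal violet for 30 min, washed, dried and imaged. Synergy scored with HSA and Bliss models.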

[7] = Tissue distribution analysis in mice; type: in vivo; settings: mouse, colon, intravenous, 10 mg/kg
In short: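 Tissue homogenised with bead beating in dissociation solvent at five-fold tissue weight. 30 μL homogenate mixed with 30 μL acetonitrile and 140 μL internal standard, vortexed, and centrifuged at 3500 g for 10 min. Supernatant analysed by LC-MS against calibration curves made in spiked blank homogenate.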

6-(9H-Fluoren-4-ylamino)quinazoline-5,8-dione [QD390]
IC50 [1]: 3.1 ± 1.5 µM | IC50 [2]: 4.7 ± 1.5 µM | IC50 [3]: 4.5 ± 0.6 µM

CC(=O)c1cc2c(o1)C(=O)c1ccccc1C2=O [Napabucasin, reference compound]
Protein expression of LRPPRC and PNPT1 (LRPPRC and PNPT1): decreased the protein expression of these two genes

CN1CCN(c2ccc(NC3=CC(=O)c4ncncc4C3=O)cc2)CC1 [QD394, 6-(4-(4-Methylpiperazin-1-yl)phenylamino)quinazoline-5,8-dione]
Concentration at 7 h in mouse plasma, IP (PK study in CD-1 mice): 5.0 ng/mL | Survival of mice after IV injection (PK study in CD-1 mice; n=3, 10 mg/kg): two out of three mice administered with QD394 via IV injection died and 2 out of 3 mice died | Concentration at 7 h in mouse plasma, PO (PK study in CD-1 mice): 23.3 ng/mL and 25.8 ng/mL | Effect on GPX4 protein stability (CETSA) (GPX4): destabilized GPX4 protein | Tumor shrinkage, QD394 IP group ([4]; CT-26, IP 20 mg/kg): Three out of five mice displayed tumor shrinkage | Cellular ROS (MIA PaCa-2 cells [5]): time-dependent cellular ROS accumulation | Intracellular ROS level among analogs (MIA PaCa-2 cells [5]; after 1 h compound treatment): highest level of intracellular ROS | GSH/GSSG ratio (GSH/GSSG ratio): significantly decreased the GSH/GSSG ratio | Lipid ROS (lipid peroxidation) (MIA PaCa-2 cells [6]): significantly increased lipid ROS in a dose-dependent manner | Phosphorylation of H2AX (DNA damage biomarker) (STAT3): increased the phosphorylation of H2AX | Phosphorylation of STAT3 (STAT3): inhibited the phosphorylation of STAT3 | Protein expression of LRPPRC and PNPT1 (LRPPRC and PNPT1): significantly decreased their expression at 4 h | Combination with napabucasin (pancreatic cancer cells; MIA PaCa-2 and PANC-1 cells): synergism | Combination with As2O3 (pancreatic cancer cells; pancreatic cancer cells): sensitizes cells to As2O3 | Combination with olaparib (pancreatic cancer cells; pancreatic cancer cells): synergistic effects

CC1=C(Nc2ccc(N3CCN(C)CC3)cc2)C(=O)c2cncnc2C1=O [QD394-Me, 7-Methyl-6-((4-(4-methylpiperazin-1-yl)phenyl)amino)quinazoline-5,8-dione]
Concentration at 7 h in mouse plasma, IP (PK study in CD-1 mice): 6.7 ng/mL and 1.1 ng/mL | Survival of mice after IV injection (PK study in CD-1 mice; n=3): all three mice that received IV injections of QD394-Me survived | Concentration at 7 h in mouse plasma, PO (PK study in CD-1 mice): 4.2 ng/mL | Effect on GPX4 protein stability (CETSA) (GPX4): destabilized GPX4 protein | concentration at 1 h [7]: ~300 ng/g | Tumor shrinkage, QD394-Me IV group ([4]; CT-26, IV 10 mg/kg): Three out of five mice displayed tumor shrinkage | Cellular ROS (MIA PaCa-2 cells [5]): significantly increased cellular ROS | Lipid ROS (lipid peroxidation) (MIA PaCa-2 cells [6]): increased lipid ROS significantly in a dose-dependent manner | Protein expression of LRPPRC and PNPT1 (LRPPRC and PNPT1): significantly decreased protein expression of LRPPRC and PNPT1

— paper PMC8082945 (Journal of medicinal chemistry, 2020)
